# NadD inh: blocks S. aureus nicotinate mononucleotide adenylyltransferase; inhibition, % at 20 µM; 360,000 tested, 0.78% active; AID 602399; purified NadD enzyme, colorimetric absorbance read-out; in the data active = inhibition above about 26%
# VIM-2 inhibitor: blocks Pseudomonas aeruginosa VIM-2 metallo-beta-lactamase; 290,000 tested, 0.89% active; purified VIM-2, nitrocefin hydrolysis, epi-absorbance fluorescence; inhibition, % at 5.6 µM;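 active = inhibition above the mean of all tested compounds plus 3 SD, cutoff set per screening run, cut at about 7.5% in these data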;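 also: red hydrolysis product quenches plate fluorescence so inhibitors raise well fluorescence; 0% = enzyme with DMSO and 100% = DMSO without enzyme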
# IMP-1 inhibitor: blocks Pseudomonas aeruginosa IMP-1 metallo-beta-lactamase; 290,000 tested, 0.45% active; purified IMP-1, nitrocefin hydrolysis, epi-absorbance fluorescence; AID 1556; inhibition, % at 5.6 µM;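 active = inhibition above the mean plus 3 SD of all compounds in the same screening run, cut at about 4.5% in these data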;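 also: 0% = IMP-1 with DMSO and 100% = DMSO wells lacking enzyme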
#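 Assay system: purified IMP-1; Quantity: IMP-1 0.2 nM before substrate addition; Medium: HEPES buffer pH 7.1 with ZnSO4 and Brij 35; Incubation: 15 min enzyme–compound preincubation, then 25 min nitrocefin reaction, 25 °C; Signal: fluorescence quenching readout, ex 480/em 530 nm; Controls: DMSO with and without IMP-1; Repeats: singlicate testing.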
# HCV core dimer: HCV core protein dimerization inhibition; TR-FRET GST/Flag-core106 dimerization, 1536-well; inhibition, % at 5 µM; 300,000 tested, 0.33% active; AID 1899;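 active = inhibition above the mean of all tested compounds plus 3 SD, set per screening campaign, cut at about 45% in these data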
#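 System: GST-tagged and Flag-tagged HCV core protein residues 1-106 / Input: core106 proteins, GST 13.5 nM and Flag 17 nM / Buffer or medium: KF-containing HEPES buffer, pH 7.45, DTT, CHAPS, BSA / Probe or stimulus: Eu-anti-GST and XL665-anti-Flag labelled anti-tag antibodies / Schedule: 4 h, 22.5 °C incubation / Technique: TR-FRET 671 and 617 nm emission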
# NadD inh conf: NadD (S. aureus) inhibition, single concentration confirmation. shares compounds with NadD inh. purified S. aureus NadD, colorimetric enzyme assay. inhibition, % at 20 µM. 2,000 tested, 13% active; in the data active = inhibition mostly above about 42%, no sharp cut-off; inactive = mostly below about 42%
# * marks the source's active call; other numbers are inactive results; / = not tested or not shown. The list is not random: actives were taken first. Their share in the collection is about 1.9%.
SMILES,NadD inh,VIM-2 inhibitor,IMP-1 inhibitor,HCV core dimer,NadD inh conf
CCC(=O)N1CCN(c2ccc(NC(=O)c3ccc4c(c3)OCO4)cc2)CC1,-2.4,-0.9,-0.3,-5.7,/
Cc1c(Cl)cccc1S(=O)(=O)Nc1ccnn1C,6.1,-0.5,-1.6,-1.3,/
CC(=O)N1c2ccc(S(=O)(=O)NCCC(=O)Nc3ncccc3C)cc2CC1C (stereo not drawn),0.6,-0.8,-0.6,7.5,/
Cc1ccnc(N2CCN(c3cc(C)c(C#N)c4nc5ccccc5n34)CC2)c1,12.3,-0.6,-3.1,2.8,/
COc1ccc(C(C[N+](=O)[O-])c2c(-c3ccccc3)cc3ccccn23)c(OC)c1 (stereo not drawn),32.9*,-0.6,-1.8,12.0,13.6
COc1cc(CN2CCCCC2C(=O)Nc2ccc(Oc3ccccc3)nc2)ccc1O (stereo not drawn),0.1,-1.3,-2.8,5.5,/
N=c1scc(-c2ccccc2)n1/N=C/c1ccco1,37.5*,-3.6,-3.8,42.8,45.0
Cc1cc(C)cc(NC(=O)CCNS(=O)(=O)c2cc(Br)cnc2N)c1,-1.1,-4.5,-1.1,5.8,/
CCN1CCN(Cc2ccc(NC(=O)c3ccc(C)c(NC(=O)c4c[nH]c5cc(C(F)(F)F)ccc5c4=O)c3)cc2C(F)(F)F)CC1,35.7*,/,/,4.3,-5.1
O=C(COc1ccc(/C=N/NC(=O)c2ccc(O)cc2)cc1)Nc1cccc([N+](=O)[O-])c1,28.4*,-4.4,-2.1,5.6,32.6
COc1ccccc1NC(=O)c1c(Nc2ccccc2F)sc(C(=O)Nc2cccc(Cl)c2)c1N,42.9*,-2.8,-4.6,21.0,41.3
O=C(NN1CCOCC1)c1cccc(COc2cccc(Br)c2)c1,-4.4,-0.2,-2.4,11.7,/
CC(C)(C)NC(=O)CCN(/N=C/c1ccccc1F)C1=NS(=O)(=O)c2ccccc21,-3.5,1.1,-2.5,17.1,/
CC(=O)Nc1ccc(NC2=Nc3ccccc3N3C2=Nc2c(c(C)nn2-c2ccccc2)C3c2ccccc2)cc1 (stereo not drawn),37.1*,-0.4,-4.7,1.5,30.6
COc1ccc2nc(N3C(=O)/C(=C/c4ccccc4)NC3=S)sc2c1,44.0*,-1.6,-5.0,17.9,6.0
CC(=O)N1CCN(c2ccc(S(=O)(=O)NCCN(C(C)C)C(C)C)cc2[N+](=O)[O-])CC1,-3.7,-1.4,-3.4,-3.2,/
COc1ccc(-c2cc(-c3ccc(O)cc3)nc(N)c2C#N)cc1OC,2.0,5.5,-2.9,10.8,/
N#CC1=C2SCN(Cc3ccco3)CN2C(=O)CC1c1cccc2ccccc12 (stereo not drawn),31.3*,1.6,-3.0,5.2,9.1
Clc1ccc(C(Cn2ccnc2)OCc2c(Cl)cccc2Cl)c(Cl)c1 (stereo not drawn),33.4*,/,/,18.0,21.2
Cc1sc2nc(SCc3nc4ccccc4[nH]3)n(Cc3ccco3)c(=O)c2c1C,35.0*,-8.8,-4.4,23.2,38.0
CCN(CC(=O)Nc1c(F)cccc1F)C(=O)CNC(=O)C1CCCCC1,-1.8,/,/,1.8,/
CCN1CCCC1CNC(=O)c1ccc2c(c1)NC(=O)/C(=C\c1ccccc1Cl)S2 (stereo not drawn),0.9,/,/,/,/
Cc1cccc(NC(=O)c2nc[nH]c2C(=O)NCCCCNC(=O)c2[nH]cnc2C(=O)Nc2cccc(C)c2)c1,36.7*,/,/,/,10.8
CCOC(=O)N1CCN(C(=S)NC(=O)c2ccc(Br)cc2)CC1,3.3,-0.6,-3.2,-2.5,/
CC1=NN(c2ccccc2)C(=O)/C1=C\C=C\c1ccccc1,-10.6,-1.5,-3.5,20.3,/
SMILES,NadD inh,VIM-2 inhibitor,IMP-1 inhibitor,HCV core dimer,NadD inh conf
CC(Nc1cccc2ccccc12)C(=O)N/N=C/c1ccc([N+](=O)[O-])cc1 (stereo not drawn),13.8,-0.8,-1.8,-0.8,/
CC(C)[C@H](NC(=O)c1ccc(C(C)(C)C)cc1)C(=O)N1CCN(Cc2ccc3c(c2)OCO3)CC1,-5.8,/,/,/,/
Nc1ccc2nc(CCCCCCc3nc4ccc(N)cc4[nH]3)[nH]c2c1,50.0*,-0.7,0.0,-8.7,18.5
Cc1cccc(N2CCN(C(=O)CCCn3c(=S)[nH]c4cc5c(cc4c3=O)OCO5)CC2)c1C,56.2*,-4.0,-4.4,13.0,14.2
CC(=O)c1ccc(N2CCN(C(=O)CCCn3c(=S)[nH]c4cc5c(cc4c3=O)OCO5)CC2)cc1,45.6*,-2.3,-2.5,20.6,15.3
CN(C)/C=C(\C=N\OCc1ccc(Cl)cc1Cl)C(=O)Nc1ccc(Cl)c(Cl)c1,28.8*,0.7,-0.2,-0.2,-0.3
COc1ccc(S(=O)(=O)NCc2cccnc2)cc1NC(=O)c1ccccc1C,83.1*,/,/,/,37.6

# Source: PubChem (several laboratories)
